Screening data deposited in PubChem BioAssay by several laboratories.
Shown are actives, neighbours in structure and some others; about 9.6% of the full set was active somewhere.
PMI act hi M6P = human PMI activators, high substrate, primary screen, biochemical, fluorescence intensity, near-saturating mannose 6-phosphate; Mannose-6-phosphate isomerase (Homo sapiens), P34949; coupled PMI enzyme assay, resazurin fluorescence, 20 min; stronger effect = higher value; 1 = untreated enzyme, 0 = substrate-free blank; activation factor at 20 µM; actives 0.34% (n = 190,000);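 active means activation factor of 2 or more at 20 µM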
Target sequence (P34949 whole entry, looked up): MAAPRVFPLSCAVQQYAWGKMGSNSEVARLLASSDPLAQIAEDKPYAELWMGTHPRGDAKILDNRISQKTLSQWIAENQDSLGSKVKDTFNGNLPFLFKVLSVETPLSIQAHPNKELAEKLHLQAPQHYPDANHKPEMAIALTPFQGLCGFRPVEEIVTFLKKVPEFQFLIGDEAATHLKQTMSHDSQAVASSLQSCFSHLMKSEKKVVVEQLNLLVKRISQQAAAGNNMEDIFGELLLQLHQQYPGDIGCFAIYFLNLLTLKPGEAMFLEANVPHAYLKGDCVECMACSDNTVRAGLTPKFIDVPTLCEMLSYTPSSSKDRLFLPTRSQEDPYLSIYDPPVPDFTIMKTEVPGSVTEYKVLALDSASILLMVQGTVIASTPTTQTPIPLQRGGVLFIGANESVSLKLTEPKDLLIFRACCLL
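Test system: human phosphomannose isomerase with PGI, G6PDH, diaphorase coupling enzymes; Amount: PMI at 15 ng/mL final; Reagent: Mannose-6-phosphate 1.0 mM (near-saturating) plus 0.22 mM NADP+; Timing: 20 min, room temperature; Technique: resorufin fluorescence at Ex 544/Em 590 nm; Dosing: 20 µM single dose.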
HCT116 PTEN-null = growth suppression of PTEN-null HCT116, primary screen, cell-based, CellTiter-Glo; viability, % at 10 µM; actives 1.2% (n = 140,000); HCT116 PTEN-null viability, 60 h; stronger effect = lower value;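 active means viability at or below a set limit, 4 SD under the median of all tested compounds, cut at about 3.7% in these data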;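 further: PTEN knockout HCT116 line with beta catenin targeted HCT116 as companion control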
PMI activator = activators of human PMI, primary screen, biochemical, fluorescence intensity, near-Km mannose 6-phosphate | Mannose-6-phosphate isomerase (Homo sapiens), P34949 | purified human PMI, coupled resazurin fluorescence, 20 min; stronger effect = higher value; 1 = vehicle control, 0 substrate-free wells | activation factor at 20 µM | actives 0.005% (n = 190,000);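 active means activation factor of 2 or more at 20 µM, relative to plate controls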
Lmaj promast = Leishmania major promastigote growth inhibition, primary screen; Leishmania major promastigotes, resazurin fluorescence viability; inhibition, % at 10 µM; AID 1063, 2008; actives 9% (n = 200,000); in the data active means inhibition above about 50%;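 further: promastigotes grown with compound for 44 hours at 28 °C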
HCT116 bCat-KO = primary screen for growth suppressors in beta-catenin knockout HCT116 cells (colon tumor, human); actives 1.5% (n = 140,000); AID 818, 2007; viability, % at 10 µM; HCT116 beta-catenin knockout viability, CellTiter-Glo, 60 h; stronger effect = lower value;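 active means viability at or under a set limit, the compound median less 4 SD, cut at about 6% in these data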;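 further: 0% = Hyamine 1622 control at 20 µM and 100% = untreated cell control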
An asterisk follows results filed as active; . = no result shown.

SMILES	PMI act hi M6P	HCT116 PTEN-null	PMI activator	Lmaj promast	HCT116 bCat-KO
CCCN(Cc1ccccc1)C(=S)Nc1ccc(F)cc1	1.1	.	1.1	1	.
Cc1cc(C)c(C(=O)/C=C/C=C/c2ccccc2)c(=O)[nH]1	0.8	64	1	5	70
CCCCCCCN(C(=O)CCl)c1cccc(C)c1	0.9	67	1	34	70
COc1cc(C(=O)Nc2nc3ccc(S(=O)(=O)N4CCOCC4)cc3s2)cc(OC)c1OC	1	72	0.9	61*	78
C1CCN(c2nc(N3CCCC3)nc(N3CCNCC3)n2)C1	0.9	51	0.9	100*	62
NN/C(=C\[N+](=O)[O-])Nc1ccccc1	2.6*	.	1.7	8	.
Cc1ccc(C(C)C)c(OCC(O)CN2CCOCC2)c1 (stereo unspecified)	1	92	1	88*	97
COc1ccc(C2C3=C(CC(C)(C)CC3=O)Oc3ncn(Cc4ccco4)c(=N)c32)cc1 (stereo unspecified)	1	88	1	1	88
c1ccc(C2=Nn3c(nnc3-c3cc(-c4ccccc4)n[nH]3)SC2)cc1	1	79	0.9	63*	77
CCCCCOc1ccc(C2C(C(C)=O)=C(C)Nc3ncnn32)cc1OC (stereo unspecified)	1	83	1	-6	89
O=S(=O)(c1cccc2nsnc12)N1CCN(C/C=C\c2ccccc2)CC1	1	87	0.9	94*	84
N=c1c(C(=O)NCc2ccc(F)cc2)cc2c(=O)n3ccccc3nc2n1CCCN1CCOCC1	1	56	1	60*	53
Cc1ccc(S(=O)(=O)N2CCC(C(=O)NCCc3ccccn3)CC2)cc1	0.9	.	0.9	4	.
COc1cc(NC2c3ncccc3C(=O)N2Cc2ccco2)cc(OC)c1OC (stereo unspecified)	0.8	.	1	-4	.
COc1ccc(C(=O)n2c(C)c(CCO)c(=O)n2C)cc1	1.1	.	1.1	-11	.
CN(C)/C=C/C(=O)c1ccccc1OCc1cnc(Cl)s1	0.9	.	0.9	-8	.
COc1ccc(NC(=O)C(=O)NCCC2=CCCCC2)c(OC)c1	1	95	1.1	55*	99
O=C(Nc1cc(Oc2ccc(Cl)cc2)cc([N+](=O)[O-])c1)c1ccco1	1	58	0.9	64*	68
COc1cccc(/C=C/C(=O)NCc2cn3cc(Cl)ccc3n2)c1	1	.	1	5	.
CCOC(=O)C1(Cc2ccc(Cl)cc2)CCN(C(=O)c2ccoc2)CC1	1	.	0.9	53*	.
CC1=C/C(=N\OS(=O)(=O)c2ccccc2)C(C(C)C)=CC1=O	0.1	1.5*	0.2	100*	1.5*
CCOP(=O)(OCC)c1nc(-c2cccc3ccccc23)oc1NCc1ccc(OC)cc1	1	.	1	71*	.
CN(C)CCC1CCN(c2cc(C#N)c(C#N)cc2[N+](=O)[O-])CC1	1	.	1	55*	.
COc1ccc(CC2(C)OC(c3ccc(Cl)cc3)=NN2C(C)=O)cc1 (stereo unspecified)	0.9	72	0.8	54*	73
Cc1ccc(C(=O)N/C(=C/c2ccc(-c3cccc([N+](=O)[O-])c3)o2)C(=O)NC(C)(C)C)cc1	0.9	72	0.8	82*	87
SMILES	PMI act hi M6P	HCT116 PTEN-null	PMI activator	Lmaj promast	HCT116 bCat-KO
C(#Cc1ccccc1)C[N+]1(CC#Cc2ccccc2)CCCC1	0.9	69	1	100*	77
COc1ccc(CSc2nnc3n(C)c(=O)c4c5c(sc4n23)CCCC5)cc1	1	.	1	.	.
COc1ccc(NC(=O)CCN2CCN(S(=O)(=O)c3ccc(Cl)cc3)CC2)cc1	1	90	1	93*	86
COc1ccc(O)c(C(=O)c2coc(=N)c(C(=O)Nc3ccc(SC(F)F)cc3)c2)c1	0.8	.	0.9	83*	.
COc1ccc(S(=O)(=O)NCC2CCCN(Cc3cccnc3)C2)cc1 (stereo unspecified)	1	.	0.9	38	.
CC(C)(C)c1ccccc1OCCCCN1CCCC1	1	79	0.9	99*	74
CC(C)(C)C(=O)CSc1nnc(Nc2ccccc2)s1	1	.	0.6	9	.
COc1cc2c(cc1OC)CN(c1nc(CN3CCCCC3)nc3sc4c(c13)CCCC4)CC2	0.9	19	0.9	99*	22
Cc1ccc(-c2cc(C(F)F)nc(NCC3CCCO3)n2)cc1 (stereo unspecified)	0.8	57	0.8	64*	45
Cc1ccc(OC(=O)c2oc3ccc(F)cc3c2C)c(C)c1	0.9	8	0.9	3	14
Cc1ccc(Cl)cc1NC(=S)NCCCSC1CCCCC1	1	.	1	34	.
Cc1ccc(-c2nn3c(C)nnc3s2)cc1NC(=O)c1ccc(-c2cccc(Cl)c2)o1	1	8	1.1	15	11
COc1ccc2c(c1)O[C@@H](c1ccc3c(c1)OCO3)[C@H](OC(=O)Nc1cc(OC)c(OC)c(OC)c1)C2=O	0.7	15	0.9	47	16
NC(=S)N/N=C/c1ccc(-c2cc(Cl)c(Cl)cc2Cl)o1	2*	.	1.6	78*	.
CCN(CC)S(=O)(=O)c1ccc(NC2CCCc3ccccc32)nc1 (stereo unspecified)	0.9	0.5*	0.9	-4	0.6*
CCN1C(=O)/C(=C/c2nc3ccccc3c(=O)n2-c2ccccc2)c2ccccc21	0.8	31	0.8	71*	42
COC(=O)Nc1cc(C)nc2ccccc12	1	104	0.9	55*	104
O=C(Nc1ccc(S(=O)(=O)N2CCCCC2)cc1)c1ccc(CN2CCc3ccccc3C2)cc1	1.3	15	1.2	99*	12
O=C(COC(=O)CCCc1nc2ccccc2s1)Nc1ncc(Cl)cc1Cl	1.3	96	1.1	-2	88
N#C/C(=C\c1cccs1)c1nc2ccccc2[nH]1	1.1	87	1.2	60*	80
COCCNCCCCOc1ccc(Br)cc1C	1.1	46	1.1	100*	50
Cc1cccc(NC(=O)CSc2nnc(CNC(=O)c3ccc(S(=O)(=O)N(C)C)cc3)n2-c2ccccc2)c1	1	89	1	55*	86
CCOC(=O)/C=C1\SCC(=O)N1CC(=O)NCc1cccc(Cl)c1	1	101	1	-3	91
O=C(C1CCN(Cc2ccc(OCc3ccccc3)cc2)CC1)N1CCCC1	1	84	1	-6	76
Clc1ccccc1-c1ccc(/C=N/n2cnnc2)o1	0.9	116	1	42	105
O=C(N1CCN(c2ccccc2)CC1)C1(c2cccs2)CCOCC1	1	78	1	-1	81
O=C(Nc1ccccc1)N1N=C(c2cccs2)CC1c1cccs1 (stereo unspecified)	0.8	74	0.8	89*	81
Cc1ccc(C(=O)N2CCCC(c3ccc(Cl)cc3)=N2)cc1	0.9	.	0.9	27	.
